Like-named read-outs stand apart in the source and are kept apart here.

The term CLint scaled denotes the rate of metabolic loss divided by the concentration.

The nature of data set [1]: Intrinsic clearance in rat hepatic microsomes and predicted hepatic clearance. The data set is classed as in vitro ADME. The settings on record: for Rat CLHEP (predicted hepatic clearance): calculated from rat microsomal CLINT; for CLint scaled at 1 µM: rat, liver microsomes.
The format of data set [2] is in vivo, rat. Particulars: 1 h; for Concentration, Plasma HPV: hepatic portal vein. The method in brief:
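Rats received 10 mg/kg test compound orally, with vehicle or co-dosed with 1-aminobenzotriazole, a pan-irreversible cytochrome P450 inhibitor. At 1 h, concentrations were measured in systemic plasma, hepatic portal vein plasma and brain.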

[3] abbreviates: po 10 mg/kg with vehicle (no ABT).

As for `O=C(Nc1ccn(S(=O)(=O)c2ccc(Cl)cc2)c1)c1ccccn1` [11o], in data set [1], the “Rat CLHEP (predicted hepatic clearance)” value is 65.9 mL/min/kg and the CLint scaled at 1 µM was 1130 mL/min/kg.
For the compound `Cc1cc(S(=O)(=O)n2ccc(NC(=O)c3ccccn3)c2)ccc1Cl` [11t], in data set [2] (po 10 mg/kg co-dosed with ABT), the “Concentration, Brain” value is on record as 175.5 ng/mg or g; the “Concentration, Plasma systemic” value is recorded as 198.5 ng/mg or g; the “Concentration, Plasma HPV” value is 764.5 ng/mg or g. In addition, in data set [2] (setting [3]), the “Concentration, Brain” value is 8.1 ng/mg or g; the “Concentration, Plasma systemic” value is given as 7.4 ng/mg or g; the “Concentration, Plasma HPV” value is 731 ng/mg or g. Further, in data set [1], the “Rat CLHEP (predicted hepatic clearance)” value is recorded as 68.6 mL/min/kg and the CLint scaled at 1 µM is 3440 mL/min/kg.
As for `Cc1ccc(S(=O)(=O)n2ccc(NC(=O)c3ccccn3)c2)cc1C` [11r, N-(1-((3,4-Dimethylphenyl)sulfonyl)-1H-pyrrol-3-yl)picolinamide], the CLint scaled at 1 µM in data set [1] was 293 mL/min/kg.
Regarding `Cc1ccc(S(=O)(=O)n2cc(NC(=O)c3ccccn3)cn2)cc1C` [11s], in data set [1], the “Rat CLHEP (predicted hepatic clearance)” value is listed as 68.7 mL/min/kg and the CLint scaled at 1 µM is 3800 mL/min/kg.
For `Cc1ccc(S(=O)(=O)n2ccc(NC(=O)c3ccccn3)c2)cc1` [11l] the same measures were 68.2 mL/min/kg and 2700 mL/min/kg.
For `Cc1cccc(S(=O)(=O)n2ccc(NC(=O)c3ccccn3)c2)c1` [11m] the same measures were 68.8 mL/min/kg and 4040 mL/min/kg.

Source of the values: article PMC4955388 (Bioorganic & medicinal chemistry letters, 2016).
